Results as given in ChEMBL document CHEMBL4813978 (Bioorg Med Chem Lett, 2021).

Columns and labels:
[1] = target: T1, Muscarinic acetylcholine receptor M1 (Homo sapiens, UniProt P11229); experiment: Agonist activity at muscarinic M1 receptor (unknown origin) expressed in CHO cells; assay type: functional, cell-based
T1 sequence (P11229 whole entry): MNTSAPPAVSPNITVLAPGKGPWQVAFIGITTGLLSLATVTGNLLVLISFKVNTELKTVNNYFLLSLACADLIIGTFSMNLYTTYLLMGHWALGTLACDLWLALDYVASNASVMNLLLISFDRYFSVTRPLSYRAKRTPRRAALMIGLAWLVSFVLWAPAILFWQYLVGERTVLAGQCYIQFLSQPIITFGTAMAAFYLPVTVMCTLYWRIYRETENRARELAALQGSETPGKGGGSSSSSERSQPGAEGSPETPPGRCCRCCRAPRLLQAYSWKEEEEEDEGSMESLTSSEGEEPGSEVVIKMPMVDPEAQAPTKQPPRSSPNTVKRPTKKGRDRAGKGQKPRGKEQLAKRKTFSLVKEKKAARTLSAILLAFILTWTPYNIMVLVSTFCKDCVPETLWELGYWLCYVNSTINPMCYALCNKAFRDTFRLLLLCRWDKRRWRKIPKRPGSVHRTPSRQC

[2] = target: T2, Muscarinic acetylcholine receptor M2 (Homo sapiens, UniProt P08172); experiment: Agonist activity at muscarinic M2 receptor (unknown origin) expressed in CHO cells; assay type: functional, cell-based
T2 sequence (P08172 whole entry): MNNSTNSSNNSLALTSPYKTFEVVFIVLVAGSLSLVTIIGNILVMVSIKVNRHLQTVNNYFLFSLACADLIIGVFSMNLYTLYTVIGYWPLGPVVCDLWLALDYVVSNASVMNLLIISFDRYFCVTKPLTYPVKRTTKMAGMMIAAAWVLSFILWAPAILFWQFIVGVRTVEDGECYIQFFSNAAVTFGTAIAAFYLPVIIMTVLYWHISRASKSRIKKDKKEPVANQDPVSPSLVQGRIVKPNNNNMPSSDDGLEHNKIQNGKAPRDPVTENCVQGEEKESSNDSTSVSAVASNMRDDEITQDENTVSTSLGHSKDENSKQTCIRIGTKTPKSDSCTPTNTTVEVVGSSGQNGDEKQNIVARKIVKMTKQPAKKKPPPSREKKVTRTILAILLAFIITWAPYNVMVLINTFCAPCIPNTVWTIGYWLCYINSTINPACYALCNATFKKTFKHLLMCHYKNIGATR
Method in brief: (§1)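 Agonist-mode EC50 with Emax. Emax given as mean ± SE of two or more experiments.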

[3] = target: Muscarinic acetylcholine receptor M3 (Homo sapiens, UniProt P20309); experiment: Agonist activity at muscarinic M3 receptor (unknown origin) expressed in CHO cells; assay type: functional, cell-based
[4] = target: T3, Muscarinic acetylcholine receptor M4 (Homo sapiens, UniProt P08173); experiment: Agonist activity at muscarinic M4 receptor (unknown origin) expressed in CHO cells; assay type: functional, cell-based; method in brief: as §1
T3 sequence (P08173 whole entry): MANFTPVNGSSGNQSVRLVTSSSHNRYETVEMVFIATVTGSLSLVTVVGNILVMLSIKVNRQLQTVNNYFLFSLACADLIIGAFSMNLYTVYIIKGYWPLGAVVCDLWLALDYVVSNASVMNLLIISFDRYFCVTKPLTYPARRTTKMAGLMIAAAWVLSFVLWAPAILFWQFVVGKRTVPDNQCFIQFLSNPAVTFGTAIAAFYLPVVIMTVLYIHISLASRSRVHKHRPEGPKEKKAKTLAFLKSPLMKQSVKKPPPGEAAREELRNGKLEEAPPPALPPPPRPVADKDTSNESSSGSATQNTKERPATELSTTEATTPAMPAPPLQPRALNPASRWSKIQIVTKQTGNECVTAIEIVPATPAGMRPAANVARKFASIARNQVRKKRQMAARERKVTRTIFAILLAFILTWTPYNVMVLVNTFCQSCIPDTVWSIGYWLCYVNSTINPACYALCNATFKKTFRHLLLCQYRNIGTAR

[5] = Glutathione reactivity of compound assessed as compound-dGSH conjugate formation incubated by fluorescence detector; assay type: physicochemical
Method in brief: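 Test compounds incubated with dansyl-glutathione (dGSH) and a human hepatocyte microsome fraction. The test compound–dGSH conjugate was quantified by fluorescence detection and reported as μmol/L.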

D(1A) dopamine receptor = D(1A) dopamine receptor (Homo sapiens, UniProt P21728); experiment: Antagonist activity at human D1 receptor expressed in CHO cells assessed as inhibition of dopamine-induced calcium accumulation; assay type: functional, cell-based
D(2) dopamine receptor = D(2) dopamine receptor (Homo sapiens, UniProt P14416); experiment: Antagonist activity at human D2 receptor expressed in CHO cells assessed as inhibition of dopamine-induced calcium accumulation; assay type: functional, cell-based
[6] = Drug concentration in po dosed mouse brain measured after 1 hr; assay type: ADME, organism-based; settings: read-out: Drug uptake
[7] = Ratio of drug level in brain to plasma in po dosed mouse after 1 hr; assay type: ADME, organism-based; settings: read-out: BPR
[8] = Drug concentration in po dosed mouse plasma measured after 1 hr; assay type: ADME, organism-based

Chain of D(2) dopamine receptor (P14416 whole entry): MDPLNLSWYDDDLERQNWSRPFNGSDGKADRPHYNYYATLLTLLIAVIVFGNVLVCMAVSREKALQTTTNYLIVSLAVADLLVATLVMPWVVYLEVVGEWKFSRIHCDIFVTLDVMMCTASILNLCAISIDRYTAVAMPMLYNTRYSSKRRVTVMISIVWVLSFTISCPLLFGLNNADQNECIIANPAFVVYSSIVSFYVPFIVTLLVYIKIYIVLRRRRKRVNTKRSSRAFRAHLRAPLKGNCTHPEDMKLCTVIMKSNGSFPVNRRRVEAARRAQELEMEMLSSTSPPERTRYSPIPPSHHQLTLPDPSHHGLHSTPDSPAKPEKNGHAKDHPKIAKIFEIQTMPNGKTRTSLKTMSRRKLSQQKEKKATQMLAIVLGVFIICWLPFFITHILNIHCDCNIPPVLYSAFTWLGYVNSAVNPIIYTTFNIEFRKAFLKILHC
Chain of D(1A) dopamine receptor (P21728 whole entry): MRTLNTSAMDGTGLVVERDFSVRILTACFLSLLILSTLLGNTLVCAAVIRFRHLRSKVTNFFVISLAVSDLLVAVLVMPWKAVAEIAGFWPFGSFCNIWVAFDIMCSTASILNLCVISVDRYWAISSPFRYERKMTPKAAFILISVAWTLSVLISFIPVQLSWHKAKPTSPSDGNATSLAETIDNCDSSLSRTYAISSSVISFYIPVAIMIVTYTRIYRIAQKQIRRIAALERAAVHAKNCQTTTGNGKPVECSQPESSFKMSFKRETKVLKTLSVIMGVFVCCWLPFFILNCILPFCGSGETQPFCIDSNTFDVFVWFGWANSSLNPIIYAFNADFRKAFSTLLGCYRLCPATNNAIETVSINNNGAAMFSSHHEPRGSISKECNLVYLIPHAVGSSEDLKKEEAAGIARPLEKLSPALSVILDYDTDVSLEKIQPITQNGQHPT
Chain of Muscarinic acetylcholine receptor M3 (P20309 whole entry): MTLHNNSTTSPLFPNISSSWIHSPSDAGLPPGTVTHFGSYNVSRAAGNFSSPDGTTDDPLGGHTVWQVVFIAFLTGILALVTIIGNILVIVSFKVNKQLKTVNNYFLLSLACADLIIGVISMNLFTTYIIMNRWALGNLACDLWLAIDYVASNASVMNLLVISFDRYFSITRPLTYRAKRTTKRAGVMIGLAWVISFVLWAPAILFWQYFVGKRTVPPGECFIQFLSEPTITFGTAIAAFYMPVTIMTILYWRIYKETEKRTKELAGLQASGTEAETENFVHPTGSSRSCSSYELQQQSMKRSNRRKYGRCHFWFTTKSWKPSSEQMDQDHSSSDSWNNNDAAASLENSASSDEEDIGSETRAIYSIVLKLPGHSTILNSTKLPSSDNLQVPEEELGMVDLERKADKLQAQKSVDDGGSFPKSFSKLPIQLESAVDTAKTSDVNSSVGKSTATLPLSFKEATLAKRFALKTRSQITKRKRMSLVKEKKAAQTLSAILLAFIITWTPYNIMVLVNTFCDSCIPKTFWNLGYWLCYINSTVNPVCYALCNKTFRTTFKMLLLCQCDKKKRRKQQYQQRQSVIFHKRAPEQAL

Structure (SMILES) | EC50 [1] [µM] | EC50 [2] [µM] | EC50 [3] [µM] | EC50 [4] [µM] | Activity [5] [µmol/L] | Ki (D(1A) dopamine receptor) [nM] | Ki (D(2) dopamine receptor) [nM] | concentration at 1 h [6] [nM] | Kp at 1 h [7] | concentration at 1 h [8] [nM]
CN1CC=C(C2=Nc3cc(Cl)ccc3Nc3ccccc32)CC1 | 0.35 | > 10 | 0.64 | > 10 | 0.21 |  |  |  |  | 
CCc1ccc2c(c1)C(C1=C[C@H](C)N(C)CC1)=Nc1cc(Cl)ccc1N2 | > 10 |  |  |  |  |  |  |  |  | 
Cc1ccc2c(c1)N=C(C1=C[C@H](C)N(C)CC1)c1cc(F)ccc1N2 | > 10 |  |  |  |  |  |  |  |  | 
Fc1ccc2c(c1)C(C1=CCNCC1)=Nc1cc(Cl)ccc1N2 | > 10 | > 10 | > 10 | > 10 |  |  |  |  |  | 
CN1CC=C(C2=Nc3cc(Cl)ccc3Nc3ccc(F)cc32)CC1 | 4.7 | > 10 | > 10 | > 10 | 0.3 | 35 | 410 |  |  | 
CCN1CC=C(C2=Nc3cc(Cl)ccc3Nc3ccc(F)cc32)CC1 | > 10 |  |  | > 10 | 0.27 |  | 340 |  |  | 
COc1ccc2c(c1)C(C1=CCN(C)CC1)=Nc1cc(C)ccc1N2 | > 10 |  |  | > 10 | 0.07 |  | 329 |  |  | 
Cc1ccc2c(c1)N=C(C1=CCNCC1)c1cc(F)ccc1N2 | > 10 | > 10 | > 10 | > 10 |  |  |  | 63 |  | 
Cc1ccc2c(c1)N=C(C1=CCN(C)CC1)c1cc(C)ccc1N2 | > 10 |  |  | > 10 | 0.22 | 57 | 694 |  |  | 
CCc1ccc2c(c1)C(C1=CCN(C)CC1)=Nc1cc(C)ccc1N2 | > 10 |  |  | > 10 |  |  |  |  |  | 
Cc1ccc2c(c1)N=C(C1=CCN(C)CC1)c1cc(F)ccc1N2 | 0.31 | > 10 | > 10 | > 10 |  |  |  | 1840 | 5.2 | 360
CN1CC=C(C2=Nc3cc(F)ccc3Nc3ccc(Cl)cc32)CC1 | > 10 |  |  | > 10 |  |  | 108 |  |  | 
CC(C)N1CC=C(C2=Nc3cc(Cl)ccc3Nc3ccc(F)cc32)CC1 | > 10 |  |  | > 10 | 0.29 |  |  |  |  | 
CN1CCN(C2=Nc3cc(Cl)ccc3Nc3ccccc32)CC1 [CLOZAPINE] |  |  |  |  | 7.5 |  |  |  |  | 
Clc1ccc2c(c1)N=C(N1CCNCC1)c1ccccc1N2 [N-DESMETHYLCLOZAPINE] | 0.048 | > 10 | 0.67 |  |  | 80 | 489 |  |  | 
